In ChEMBL document CHEMBL3352470, “New ent-kauranes from the fruits of Annona glabra and their inhibitory nitric oxide production in LPS-stimulated RAW264.7 macrophages” (Bioorg Med Chem Lett, 2015):

What was measured:
RAW264.7 [1] = test: Cytotoxicity against mouse RAW264.7 cells at 30 uM by MTT assay relative to control; assay type: cell-based; conditions: raw264.7, 30 µM
RAW264.7 [2] = test: Inhibition of LPS-induced nitric oxide production in mouse RAW264.7 cells at 30 uM after 24 hrs by Griess assay relative to vehicle-treated control; assay type: functional; conditions: RAW264.7, 24 h
Outline: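 RAW 264.7 cells were seeded at 5×10^5 cells/mL. After 3 h they were pretreated with compound at 3, 10 and 30 µM, then 1 µg/mL LPS was added for 24 h. Supernatant nitrite was measured by the Griess reaction. Controls were unstimulated cells, LPS alone and dexamethasone. Values are mean ± SD of three independent experiments.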

RAW264.7 [3] = test: Inhibition of LPS-induced nitric oxide production in mouse RAW264.7 cells after 24 hrs by Griess assay relative to vehicle-treated control; assay type: functional, cell-based; conditions: RAW264.7, 24 h
Outline: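 RAW 264.7 cells were seeded at 5×10^5 cells/mL. After 3 h they were pretreated with compound at a series of concentrations chosen from the screening results, then stimulated 24 h with 1 µg/mL LPS. Nitrite in the supernatant was read by the Griess reaction. IC50 came from the dose-dependent inhibition. Dexamethasone was the positive control.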

Row | SMILES | IC50 (RAW264.7 [3]) | Activity (RAW264.7 [1]) | inhibition at 30 µM (RAW264.7 [2])
1 | C[C@@]12CCC[C@@](C)(C=O)[C@H]1CC[C@@]13C[C@@H](CC[C@H]12)[C@](O)(CO)C3 | 0.32 µM | Non-toxic | 90%
2 | C[C@@]12CCC[C@@](C)(C(=O)O[C@@H]3O[C@H](CO)[C@@H](O)[C@H](O)[C@H]3O)[C@H]1CC[C@@]13C[C@@H](CC[C@H]12)[C@@](O)(CO)C3 | > 30 µM | Non-toxic | –
3 | C[C@@]12CCC[C@@](C)(C(=O)O)[C@H]1C[C@H](O)[C@@]13C[C@@H](CC[C@@H]21)[C@@](O)(CO)C3 | 0.39 µM | Non-toxic | 90%
4 | C[C@@]12CCC[C@@](C)(C(=O)O[C@@H]3O[C@H](CO)[C@@H](O)[C@H](O)[C@H]3O)[C@H]1C[C@H](O)[C@@]13C[C@@H](CC[C@@H]21)[C@@H](CO)C3 | > 30 µM | Non-toxic | –
5 | C[C@@]12CCC[C@@](C)(C(=O)O[C@@H]3O[C@H](CO)[C@@H](O)[C@H](O)[C@H]3O)[C@H]1C[C@H](O)[C@]13C=C(CO)[C@H](CC[C@@H]21)C3 | 0.01 µM | Non-toxic | 90%

Now from value to compound, other results behind:

Row | IC50 (RAW264.7 [3]) | SMILES | Activity (RAW264.7 [1]) | inhibition at 30 µM (RAW264.7 [2])
6 | 14.3 µM | C[C@@]12CCC[C@@](C)(C(=O)O)[C@H]1CC[C@@]13C[C@@H](CC[C@H]12)[C@](O)(CO)C3 | Non-toxic | 70.4%
7 | 6.2 µM | CC1(C)CCC[C@]2(C)[C@@H]1CC[C@@]13C[C@@H](CC[C@H]12)[C@](O)(CO)C3 | Non-toxic | 70.4%
8 | 17.1 µM | CC1(C)CCC[C@]2(C)[C@@H]1CC[C@@]13C[C@@H](CC[C@H]12)[C@@](O)(CO)C3 | Non-toxic | 70.4%
